The values that follow come from ChEMBL document CHEMBL5500326, “Does size matter? - Comparing pyranoses with septanoses as ligands of the bacterial lectin FimH” (Eur J Med Chem, 2024).

The nature of assay [1]: Displacement of fluorescent tracer 3'-chloro-N-(2-(3-(3',6'-dihydroxy-3-oxo-3H-spiro[isobenzofuran-1,9'-xanthen]-5-yl)thioureido)ethyl)-4'-(alpha-D-mannopyranosyloxy)biphenyl-4-carboxamide from Escherichia coli F18 FimH […] expressed in Escherichia coli HM125 assessed as dissociation constant incubated for 24 hrs by competitive binding based fluorescence polarization assay. Summed up:
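Competitive FP: 50 nM FimH lectin domain and 50 nM mannoside-fluorescein tracer; ligand serially diluted from 500 μM final in 20 mM HEPES pH 7.4, 150 mM NaCl, 50 μg/mL BSA, 5% DMSO (10% for poorly soluble ligands). Read after 24 h equilibration, Ex 485/Em 535 nm. KD from analytical competitive binding model fit.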
A general note: In fluorescence polarisation assays a small probe gives low polarisation when free and higher when bound to something large.

A further assay deals with Escherichia coli. In words: Ratio of kd for displacement of fluorescent tracer 3'-chloro-N-(2-(3-(3',6'-dihydroxy-3-oxo-3H-spiro[isobenzofuran-1,9'-xanthen]-5-yl)thioureido)ethyl)-4'-(alpha-D-mannopyranosyloxy)biphenyl-4-carboxamide from Escherichia coli F18 full-length FimH expressed in Escherichia coli HM125 to kd for displacement of fluorescent tracer 3'-chloro-N-(2-(3-(3',6'-dihydroxy-3-oxo-3H-spiro[isobenzofuran-1,9'-xanthen]-5-yl)thioureido)ethyl)-4'-(alpha-D-mannopyranosyloxy)biphenyl-4-carboxamide from Escherichia coli F18 FimH lectin domain expressed in Escherichia coli HM125. The procedure, abridged: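 Ratio of FP-derived KD for full-length FimH (300 nM protein, 500 nM tracer, ligand from 5 mM) over KD for lectin domain (50 nM each, ligand from 500 μM). Both in HEPES/NaCl/BSA buffer pH 7.4 with DMSO, 24 h equilibration, Ex 485/Em 535 nm, competitive binding model fit.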

The target of assay [2] is Type 1 fimbrin D-mannose specific adhesin (Escherichia coli K-12, UniProt P08191). As to the kind of experiment: Displacement of fluorescent tracer 3'-chloro-N-(2-(3-(3',6'-dihydroxy-3-oxo-3H-spiro[isobenzofuran-1,9'-xanthen]-5-yl)thioureido)ethyl)-4'-(alpha-D-mannopyranosyloxy)biphenyl-4-carboxamide from Escherichia coli F18 full-length FimH expressed in Escherichia coli HM125 assessed as dissociation constant incubated for 24 hrs by competitive binding based fluorescence polarization assay. Summed up:
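Competitive FP with full-length FimH at 300 nM and tracer at 500 nM; ligand serially diluted from 5 mM final, or 50 μM for some mannosides, in 20 mM HEPES pH 7.4, 150 mM NaCl, 50 μg/mL BSA, 5% DMSO (10% for poorly soluble ligands, top 500 μM). Read after 24 h, Ex 485/Em 535 nm. KD from competitive binding model fit.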

A short description of assay [3]: Binding affinity to Escherichia coli F18 FimH lectin domain expressed in Escherichia coli HM125 assessed as dissociation constant by isothermal titration calorimetry. The procedure, abridged:
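ITC at 25 °C; protein dialyzed against 20 mM HEPES, 150 mM NaCl, pH 7.4, ligand dissolved in dialysate, 5% or 10% DMSO. Baselines corrected and peaks integrated, then global nonlinear regression fitting with confidence intervals.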
On the technique in general: ITC needs no label: the signal is the heat of the interaction.

Chain of Type 1 fimbrin D-mannose specific adhesin (P08191 whole entry): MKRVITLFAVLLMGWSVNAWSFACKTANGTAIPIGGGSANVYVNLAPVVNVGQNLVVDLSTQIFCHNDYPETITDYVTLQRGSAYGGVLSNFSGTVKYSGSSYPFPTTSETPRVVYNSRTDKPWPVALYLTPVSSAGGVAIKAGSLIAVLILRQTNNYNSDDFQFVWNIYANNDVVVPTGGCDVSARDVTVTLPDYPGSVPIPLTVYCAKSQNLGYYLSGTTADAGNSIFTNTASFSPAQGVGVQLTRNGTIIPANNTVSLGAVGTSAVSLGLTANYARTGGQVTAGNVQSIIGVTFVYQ

The term Kd denotes a measure of binding affinity in units of concentration. Take `OC[C@H]1OC[C@H](OCc2ccc(-c3ccccc3)cc2)[C@@H](O)[C@@H](O)[C@@H]1O`: the dissociation constant Kd in assay [1] (read-out: Kd) is 5670 nM; in assay [2] (read-out: Kd), 110000 nM. Besides, the Ratio with Escherichia coli was found to be 19.3.

`CCCCCCCO[C@H]1O[C@H](CO)[C@@H](O)[C@H](O)[C@@H]1O`: the Kd was determined as 28.3 nM in assay [1] (read-out: Kd) and 3600 nM in assay [2] (read-out: Kd).

As to `NC(=O)c1ccc(-c2ccc(CO[C@H]3CO[C@H](CO)[C@@H](O)[C@H](O)[C@@H]3O)c(Cl)c2)cc1`, the dissociation constant (Kd) in assay [1] (read-out: Kd) was 1580 nM; in assay [2] (read-out: Kd) it was 59400 nM. The Ratio in the assay with Escherichia coli turned out to be 37.6.

Turning to `N#Cc1cccc(-c2ccc(CO[C@H]3CO[C@H](CO)[C@@H](O)[C@H](O)[C@@H]3O)c(Cl)c2)c1`, the Kd was determined as 1440 nM in assay [1] (read-out: Kd) and 35500 nM in assay [2] (read-out: Kd). For the same compound, the Ratio in the assay on Escherichia coli was determined as 24.7.

In the case of `OC[C@H]1O[C@H](Oc2ccc(-c3ccccc3)cc2Cl)[C@@H](O)[C@@H](O)[C@@H]1O`, the Kd is 2.8 nM in assay [1] (read-out: Kd) and 458 nM in assay [2] (read-out: Kd).

Turning to `N#Cc1ccc(-c2ccc(CO[C@H]3CO[C@H](CO)[C@@H](O)[C@H](O)[C@@H]3O)c(Cl)c2)cc1`, the Kd in assay [1] (read-out: Kd) was 1300 nM; in assay [2] (read-out: Kd) it was 37800 nM. In addition, the Ratio in the assay on Escherichia coli came to 29.1.

Consider `OC[C@H]1O[C@H](Oc2ccc(-c3ccccc3)cc2)[C@@H](O)[C@@H](O)[C@@H]1O`, for which the Kd in assay [1] (read-out: Kd) stood at 15.1 nM.

In the case of `N#Cc1ccc(-c2ccc(O[C@H]3CO[C@H](CO)[C@@H](O)[C@H](O)[C@@H]3O)c(Cl)c2)cc1`, the dissociation constant (Kd) was found to be 100 nM in assay [1] (read-out: Kd) and 6990 nM in assay [2] (read-out: Kd).

Consider `NC(=O)c1ccc(-c2ccc(O[C@H]3O[C@H](CO)[C@@H](O)[C@H](O)[C@@H]3O)cc2)cc1`, for which the Kd in assay [2] (read-out: Kd) worked out at 240 nM.

`NC(=O)c1ccc(-c2ccc(CO[C@H]3CO[C@H](CO)[C@@H](O)[C@H](O)[C@@H]3O)cc2)cc1`: the Kd was 2720 nM in assay [1] (read-out: Kd) and 116000 nM in assay [2] (read-out: Kd). Further, the Ratio with Escherichia coli was 42.7.

`OC[C@H]1OC[C@H](Oc2ccc(-c3ccccc3)cc2Cl)[C@@H](O)[C@@H](O)[C@@H]1O`: the Kd was found to be 60 nM in assay [1] (read-out: Kd) and 6110 nM in assay [2] (read-out: Kd).

For the compound `OC[C@H]1OC[C@H](OCCCc2ccccc2)[C@@H](O)[C@@H](O)[C@@H]1O`, the Kd in assay [1] (read-out: Kd) amounted to 7050 nM; in assay [2] (read-out: Kd), 125000 nM. In addition, the Ratio in the assay on Escherichia coli is 17.8.

For `N#Cc1ccc(-c2ccc(O[C@H]3CO[C@H](CO)[C@@H](O)[C@H](O)[C@@H]3O)cc2)cc1`, the Kd amounted to 260 nM in assay [1] (read-out: Kd), 838 nM in assay [3] and 42300 nM in assay [2] (read-out: Kd).

For `CCCCCCCO[C@@H]1C[C@@H](O)[C@@H](O)[C@H](O)[C@@H](CO)O1`, the Kd result in assay [1] and in assay [2] was “Not Active” throughout.

Consider `N#Cc1ccc(-c2ccc(CO[C@H]3CO[C@H](CO)[C@@H](O)[C@H](O)[C@@H]3O)cc2)cc1`, for which the figures for the Kd in assay [1] (read-out: Kd) and in assay [2] (read-out: Kd) were 1440 nM and 63100 nM, respectively. Moreover, in the assay on Escherichia coli, the Ratio was determined as 43.8.

`NC(=O)c1ccc(-c2ccc(O[C@H]3O[C@H](CO)[C@@H](O)[C@H](O)[C@@H]3O)c(Cl)c2)cc1`: the equilibrium dissociation constant (Kd) in assay [1] (read-out: Kd) turned out to be 0.3 nM; in assay [2] (read-out: Kd), 86 nM.

For the compound `N#Cc1ccc(-c2ccc(O[C@H]3O[C@H](CO)[C@@H](O)[C@H](O)[C@@H]3O)cc2)cc1`, the Kd in assay [2] (read-out: Kd) worked out at 208 nM.

As to `NC(=O)c1ccc(-c2ccc(O[C@H]3CO[C@H](CO)[C@@H](O)[C@H](O)[C@@H]3O)c(Cl)c2)cc1`, the dissociation constant (Kd) was 120 nM in assay [1] (read-out: Kd) and 7340 nM in assay [2] (read-out: Kd).

Consider `CCCCCCCO[C@H]1CO[C@H](CO)[C@@H](O)[C@H](O)[C@@H]1O`, for which the Kd came out at 1940 nM in assay [1] (read-out: Kd) and 31800 nM in assay [2] (read-out: Kd). Moreover, in the assay on Escherichia coli, the Ratio stood at 16.4.

Take `OC[C@H]1OC[C@H](OCc2ccccc2)[C@@H](O)[C@@H](O)[C@@H]1O`: the Kd in assay [1] (read-out: Kd) was found to be 80100 nM; in assay [2] (read-out: Kd), 417000 nM. In the assay on Escherichia coli, the Ratio was found to be 5.2.

Consider `N#Cc1ccc(-c2ccc(O[C@H]3O[C@H](CO)[C@@H](O)[C@H](O)[C@@H]3O)c(Cl)c2)cc1`, for which the Kd in assay [1] (read-out: Kd) was found to be 0.5 nM; in assay [2] (read-out: Kd), 84 nM.
